Key:
Assay type in all cases: functional
Cavia porcellus [1] = organism: Cavia porcellus; assay: Concentration needed to achieve a 75% increase in coronary blood flow in 'Langendorff', guinea pig heart (in vitro Negative inotropic potency)
Procedure, shortened: (§1)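 Isolated Langendorff-perfused guinea pig hearts infused with a range of drug concentrations; force (g), rate (beats/min) and coronary flow (mL/min) recorded. A linear regression of percent-control flow gives C175, the micromolar concentration raising flow to 175% of control, reported only if within the tested range. Raw data analysed by paired t tests.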

Cavia porcellus [2] = organism: Cavia porcellus; assay: Concentration needed to elicit a 75% increase beyond control in coronary flow in ''Langendorff'', guinea pig heart (in vitro); procedure, shortened: as §1
Cavia porcellus [3] = organism: Cavia porcellus; assay: Concentration needed to achieve a 75% increase in coronary blood flow in 'Langendorff', guinea pig heart (in vitro negative inotropic activity); procedure, shortened: as §1
Rattus norvegicus [4] = assay: Ability to lower blood pressure in the spontaneously hypertensive rat (SHR) at 1 mg/kg (p.o.); settings: route oral
Procedure, shortened: (§2)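 Spontaneously hypertensive rats dosed orally at the stated dose; read-out is the maximum fall in blood pressure (mmHg), with significance shown as P.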

Oryctolagus cuniculus [5] = organism: Oryctolagus cuniculus; assay: In vitro inhibition of development of isometric tension, in response to KCl (60 uM) in rabbit aorta expressed as percent change from control
Procedure, shortened: (§3)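 Test compounds at 10 μM; tension and calcium influx each expressed as % change from control, measured against KCl ([…]) or NE (10 μM) stimulus.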

Oryctolagus cuniculus [6] = organism: Oryctolagus cuniculus; assay: In vitro inhibition of development of isometric tension, in response to norepinephrine (NE, 10 uM) in rabbit aorta expressed as percent change from control; procedure, shortened: as §3
Rattus norvegicus [7] = assay: Ability to lower blood pressure in the spontaneously hypertensive rat (SHR) at 10 mg/kg (p.o.); settings: route oral; procedure, shortened: as §2
Oryctolagus cuniculus [8] = organism: Oryctolagus cuniculus; assay: Inhibition of [Ca2+] influx in response to a stimulus of norepinephrine (NE, 10 uM) expressed as percent change from control; procedure, shortened: as §3
Oryctolagus cuniculus [9] = organism: Oryctolagus cuniculus; assay: Inhibition of [Ca2+] influx in response to a stimulus of KCL ([…]) expressed as percent change from control; procedure, shortened: as §3
Rattus norvegicus [10] = assay: Ability to lower blood pressure in the spontaneously hypertensive rat (SHR) at 100 mg/kg (p.o.); settings: route oral
Procedure, shortened: (§4)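 Spontaneously hypertensive rats were given a single oral dose of the compound. The read-out was the maximum fall in blood pressure, in mmHg, after that dose. A P value for significance was reported with each value.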

Rattus norvegicus [11] = assay: Ability to lower blood pressure in the spontaneously hypertensive rat (SHR) at 29 mg/kg (p.o.); settings: route oral; procedure, shortened: as §4

Row | Compound | P (Ei) (Cavia porcellus [1]) | C175 (Cavia porcellus [2]) [µM] | Contractile force, % of control (Cavia porcellus [3]) [%] | Max fall in blood pressure (Rattus norvegicus [4]) [mmHg] | Change (Oryctolagus cuniculus [5]) [%] | Change (Oryctolagus cuniculus [6]) [%] | Max fall in blood pressure (Rattus norvegicus [7]) [mmHg] | Change (Oryctolagus cuniculus [8]) [%] | Change (Oryctolagus cuniculus [9]) [%] | Max fall in blood pressure (Rattus norvegicus [10]) [mmHg] | Max fall in blood pressure (Rattus norvegicus [11]) [mmHg]
1 | COc1ccc(C#Cc2ccccc2)c(CC(C)N(C)CCc2ccc(OC)c(OC)c2)c1 (stereo not drawn) | <0.05 | 0.025 | 70 | 53 |  |  |  |  |  |  | 
2 | COc1cc(CCNC(C)Cc2cc(OC)ccc2C#Cc2ccccc2)cc(OC)c1 (stereo not drawn) | 0.026 | 0.00075 | 120 |  | -15 | -13 | 36 | -23 | -42 |  | 
3 | COc1ccc(C#Cc2ccccc2)c(CC(C)N(C)CCc2ccc(Cl)c(Cl)c2)c1 (stereo not drawn) | >0.5 | 0.004 | 90 | 67 |  |  |  |  |  |  | 
4 | COc1ccc(C#Cc2ccccc2)c(CCCN(C)CCc2ccc(OC)c(OC)c2)c1 | <0.05 | 3 | 85 |  |  |  |  |  |  | 62 | 
5 | CCCCC#Cc1ccc(OC)cc1CCCN(C)CCc1ccc(OC)c(OC)c1 | >0.5 | 0.2 | 100 |  |  |  |  |  |  | 35 | 
6 | COc1ccc(C#Cc2ccc([S+](C)[O-])cc2)c(CC(C)N(C)CCc2ccc(OC)c(OC)c2)c1 (stereo not drawn) | <0.001 | 3 | 10 |  |  |  |  |  |  |  | 29

From ChEMBL document CHEMBL1124060, “2-Ethynylbenzenealkanamines. A new class of calcium entry blockers” (1988)
